Activity calls are given as the source filed them. The calls are words filed in the database; no cut-off is given here.
Assays:
MDA-MB-231 = test: Cytotoxicity against human MDA-MB-231 assessed as growth inhibition at 10 uM by NCI protocol relative to control; assay type: functional; conditions: read-out: GI
In short: (§1)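 Run by NCI as a single-dose screen at 10 μM across the sixty-cell-line panel, which covers nine human tumour tissue types. The read-out is percent growth inhibition of treated cells relative to untreated cells.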

SF-295 = test: Cytotoxicity against human SF-295 assessed as growth inhibition at 10 uM by NCI protocol relative to control; assay type: functional; conditions: read-out: GI; in short: as §1
MCF7 = test: Cytotoxicity against human MCF7 assessed as growth inhibition at 10 uM by NCI protocol relative to control; assay type: functional; conditions: read-out: GI; in short: as §1
CAKI-1 = test: Cytotoxicity against human Caki1 assessed as growth inhibition at 10 uM by NCI protocol relative to control; assay type: functional; conditions: read-out: GI; in short: as §1
LOX IMVI = test: Cytotoxicity against human LOX IMVI assessed as growth inhibition at 10 uM by NCI protocol relative to control; assay type: functional; conditions: read-out: GI; in short: as §1
UACC-62 = test: Cytotoxicity against human UACC-62 assessed as growth inhibition at 10 uM by NCI protocol relative to control; assay type: functional; conditions: read-out: GI
In short: (§2)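 Run by the NCI under its standard protocol: one dose of 10 μM against a sixty-line panel from nine human tumour tissues. Result given as percent growth inhibition of treated cells relative to untreated cells.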

OVCAR-3 = test: Cytotoxicity against human OVCAR-3 assessed as growth inhibition at 10 uM by NCI protocol relative to control; assay type: functional; conditions: read-out: GI; in short: as §1
OVCAR-8 = test: Cytotoxicity against human OVCAR-8 assessed as growth inhibition at 10 uM by NCI protocol relative to control; assay type: functional; conditions: read-out: GI; in short: as §1
EKVX = test: Cytotoxicity against human EKVX assessed as growth inhibition at 10 uM by NCI protocol relative to control; assay type: functional; conditions: read-out: GI; in short: as §1
MDA-MB-468 = test: Cytotoxicity against human MDA-MB-468 assessed as growth inhibition at 10 uM by NCI protocol relative to control; assay type: functional; conditions: read-out: GI; in short: as §1
A549 = test: Cytotoxicity against human A549 assessed as growth inhibition at 10 uM by NCI protocol relative to control; assay type: functional; conditions: read-out: GI; in short: as §1
OVCAR-4 = test: Cytotoxicity against human OVCAR-4 assessed as growth inhibition at 10 uM by NCI protocol relative to control; assay type: functional; conditions: read-out: GI; in short: as §1
ACHN = test: Cytotoxicity against human ACHN assessed as growth inhibition at 10 uM by NCI protocol relative to control; assay type: functional; conditions: read-out: GI; in short: as §1
RPMI-8226 = test: Cytotoxicity against human RPMI-8226 assessed as growth inhibition at 10 uM by NCI protocol relative to control; assay type: functional; in short: as §1
NCI-H322M = test: Cytotoxicity against human NCI-H322M assessed as growth inhibition at 10 uM by NCI protocol relative to control; assay type: functional; conditions: read-out: GI; in short: as §1
UO-31 = test: Cytotoxicity against human UO31 assessed as growth inhibition at 10 uM by NCI protocol relative to control; assay type: functional; conditions: read-out: GI; in short: as §2
OVCAR-5 = test: Cytotoxicity against human OVCAR-5 assessed as growth inhibition at 10 uM by NCI protocol relative to control; assay type: functional, cell-based; in short: as §1
PC-3 = test: Cytotoxicity against human PC3 assessed as growth inhibition at 10 uM by NCI protocol relative to control; assay type: functional; conditions: read-out: GI; in short: as §1
NCI-H460 = test: Cytotoxicity against human NCI-H460 assessed as growth inhibition at 10 uM by NCI protocol relative to control; assay type: functional; conditions: read-out: GI; in short: as §1
T47D [1] = test: Cytotoxicity against human T47D cells assessed as reduction in cell viability after 3 hrs by MTT assay
HCT-116 = test: Cytotoxicity against human HCT-116 assessed as growth inhibition at 10 uM by NCI protocol relative to control; assay type: functional; conditions: read-out: GI; in short: as §1
T47D [2] = test: Cytotoxicity against human T-47D assessed as growth inhibition at 10 uM by NCI protocol relative to control; assay type: functional; conditions: read-out: GI; in short: as §2
SF-268 = test: Cytotoxicity against human SF-268 assessed as growth inhibition at 10 uM by NCI protocol relative to control; assay type: functional; conditions: read-out: GI; in short: as §1
SR = test: Cytotoxicity against human SR assessed as growth inhibition at 10 uM by NCI protocol relative to control; assay type: functional; conditions: read-out: GI; in short: as §2
NCI-H23 = test: Cytotoxicity against human NCI-H23 assessed as growth inhibition at 10 uM by NCI protocol relative to control; assay type: functional; conditions: read-out: GI; in short: as §1
A498 = test: Cytotoxicity against human A498 assessed as growth inhibition at 10 uM by NCI protocol relative to control; assay type: functional; conditions: read-out: GI; in short: as §1
NCI-H522 = test: Cytotoxicity against human NCI-H522 assessed as growth inhibition at 10 uM by NCI protocol relative to control; assay type: functional; conditions: read-out: GI; in short: as §1
NCI-H226 = test: Cytotoxicity against human NCI-H226 assessed as growth inhibition at 10 uM by NCI protocol relative to control; assay type: functional; conditions: read-out: GI; in short: as §1
BT-549 = test: Cytotoxicity against human BT-549 assessed as growth inhibition at 10 uM by NCI protocol relative to control; assay type: functional; conditions: read-out: GI; in short: as §1
M14 = test: Cytotoxicity against human M14 assessed as growth inhibition at 10 uM by NCI protocol relative to control; assay type: functional; conditions: read-out: GI; in short: as §1
IGROV-1 = test: Cytotoxicity against human IGROVI assessed as growth inhibition at 10 uM by NCI protocol relative to control; assay type: functional; conditions: read-out: GI; in short: as §1
CCRF-CEM = test: Cytotoxicity against human CCRF-CEM assessed as growth inhibition at 10 uM by NCI protocol relative to control; assay type: functional; conditions: read-out: GI; in short: as §1
HL-60 = test: Cytotoxicity against human HL60 assessed as growth inhibition at 10 uM by NCI protocol relative to control; assay type: functional; conditions: read-out: GI; in short: as §1
SNB-19 = test: Cytotoxicity against human SNB-19 assessed as growth inhibition at 10 uM by NCI protocol relative to control; assay type: functional; conditions: read-out: GI; in short: as §2
HCT-15 = test: Cytotoxicity against human HCT-15 assessed as growth inhibition at 10 uM by NCI protocol relative to control; assay type: functional; conditions: read-out: GI; in short: as §1
SN12C = test: Cytotoxicity against human SN12C assessed as growth inhibition at 10 uM by NCI protocol relative to control; assay type: functional; conditions: read-out: GI; in short: as §2
UACC-257 = test: Cytotoxicity against human UACC-257 assessed as growth inhibition at 10 uM by NCI protocol relative to control; assay type: functional; conditions: read-out: GI; in short: as §2
HOP-62 = test: Cytotoxicity against human HOP-62 assessed as growth inhibition at 10 uM by NCI protocol relative to control; assay type: functional; conditions: read-out: GI; in short: as §1
MOLT-4 = test: Cytotoxicity against human MOLT-4 assessed as growth inhibition at 10 uM by NCI protocol relative to control; assay type: functional; conditions: read-out: GI; in short: as §1
SK-MEL-5 = test: Cytotoxicity against human SK-MEL-5 assessed as growth inhibition at 10 uM by NCI protocol relative to control; assay type: functional; conditions: read-out: GI; in short: as §1
K562 = test: Cytotoxicity against human K-562 assessed as growth inhibition at 10 uM by NCI protocol relative to control; assay type: functional; conditions: read-out: GI; in short: as §1
MDA-MB-435 = test: Cytotoxicity against human MDA-MB-435 assessed as growth inhibition at 10 uM by NCI protocol relative to control; assay type: functional, cell-based; in short: as §1

Structure (SMILES): COc1ccc(-c2csc(NC(=O)CN3CCN(c4cc(=O)n(-c5ccccc5)c5ccccc45)CC3)n2)cc1
- inhibition of growth at 10 µM (MDA-MB-231): 22.4%
- inhibition of growth at 10 µM (SF-295): 22.9%
- inhibition of growth at 10 µM (MCF7): 26%
- inhibition of growth at 10 µM (CAKI-1): 16.1%
- inhibition of growth at 10 µM (LOX IMVI): 15%
- inhibition of growth at 10 µM (UACC-62): 31.1%
- inhibition of growth at 10 µM (OVCAR-3): 17.1%
- inhibition of growth at 10 µM (OVCAR-8): 15.5%
- inhibition of growth at 10 µM (EKVX): 35.2%
- inhibition of growth at 10 µM (MDA-MB-468): 55.3%
- inhibition of growth at 10 µM (A549): 19.7%
- inhibition of growth at 10 µM (OVCAR-4): 70.4%
- inhibition of growth at 10 µM (ACHN): 19%
- growth inhibition (GI) (RPMI-8226): inactive
- inhibition of growth at 10 µM (NCI-H322M): 12.6%
- inhibition of growth at 10 µM (UO-31): 27.9%
- growth inhibition (GI) (OVCAR-5): inactive
- inhibition of growth at 10 µM (PC-3): 27.5%
- inhibition of growth at 10 µM (NCI-H460): 15.9%
- IC50 (T47D [1]): 8.11 µM
- inhibition of growth at 10 µM (HCT-116): 28.9%
- inhibition of growth at 10 µM (T47D [2]): 60%
- inhibition of growth at 10 µM (SF-268): 12.4%
- inhibition of growth at 10 µM (SR): 11.2%
- inhibition of growth at 10 µM (NCI-H23): 35.7%
- inhibition of growth at 10 µM (A498): 13%
- inhibition of growth at 10 µM (NCI-H522): 30.4%
- inhibition of growth at 10 µM (NCI-H226): 18.7%
- inhibition of growth at 10 µM (BT-549): 19.9%
- inhibition of growth at 10 µM (M14): 16.1%
- inhibition of growth at 10 µM (IGROV-1): 21.5%
- inhibition of growth at 10 µM (CCRF-CEM): 24.9%
- inhibition of growth at 10 µM (HL-60): 30.2%
- inhibition of growth at 10 µM (SNB-19): 24.2%
- inhibition of growth at 10 µM (HCT-15): 18%
- inhibition of growth at 10 µM (SN12C): 16%
- inhibition of growth at 10 µM (UACC-257): 27.8%
- inhibition of growth at 10 µM (HOP-62): 12.4%
- inhibition of growth at 10 µM (MOLT-4): 53.1%
- inhibition of growth at 10 µM (SK-MEL-5): 53%
- inhibition of growth at 10 µM (K562): 56.4%
- growth inhibition (GI) (MDA-MB-435): inactive

Reference: ChEMBL document CHEMBL4819122, “Novel 4-(piperazin-1-yl)quinolin-2(1H)-one bearing thiazoles with antiproliferative activity through VEGFR-2-TK inhibition” (Bioorg Med Chem, 2021)
